RGS4 block: human RGS4 inhibition; P49798; HEK293 M3R/RGS4 inducible, Fluo-4 calcium flux; hits give high values; triggered by carbachol at its EC20; actives 0.45% (n = 310,000); B-score at 10 µM;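 active means B-score, a plate-corrected calcium signal, over three deviations above library mean, with baseline fluorescence within five deviations of library mean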;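 further: RGS4 expression induced by doxycycline in cells with stable M3 receptor; B-score is computed from the integrated fluorescence ratio over baseline after carbachol; higher B-score means a larger calcium signal and so more RGS4 inhibition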
Target sequence (P49798 whole entry, looked up): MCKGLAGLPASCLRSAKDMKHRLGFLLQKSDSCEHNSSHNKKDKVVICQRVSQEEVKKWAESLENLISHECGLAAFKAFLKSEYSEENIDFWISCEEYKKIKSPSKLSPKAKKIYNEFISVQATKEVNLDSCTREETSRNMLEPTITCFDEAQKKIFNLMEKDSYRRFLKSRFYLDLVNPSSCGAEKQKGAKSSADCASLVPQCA
MrgX1 allo act: allosterically activates human MrgX1 receptor signaling; Q96LB2; MrgX1-HEK293, Fluo-4 calcium flux, FDSS; hits give high values; B-score at 10 µM; actives 0.63% (n = 310,000); AID 588675;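 active means plate-corrected calcium response at least 3 library SD above typical, normal starting fluorescence, not activating the receptor alone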;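 further: compound read alongside a low EC10 to EC30 dose of BAM8-22 agonist; peak minus trough fluorescence over baseline measured at the second addition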
Target sequence (Q96LB2 whole entry, looked up): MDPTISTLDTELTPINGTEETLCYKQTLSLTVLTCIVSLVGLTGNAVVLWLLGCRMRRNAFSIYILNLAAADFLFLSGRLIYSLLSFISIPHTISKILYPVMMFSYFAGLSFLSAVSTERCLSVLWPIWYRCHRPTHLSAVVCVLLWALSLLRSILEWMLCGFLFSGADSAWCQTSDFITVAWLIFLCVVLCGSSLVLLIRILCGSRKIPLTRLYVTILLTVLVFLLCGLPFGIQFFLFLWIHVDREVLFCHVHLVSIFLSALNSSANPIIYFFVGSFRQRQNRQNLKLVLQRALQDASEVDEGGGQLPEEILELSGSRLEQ
MrgX1 antag: blocks BAM8-22 activation of human MrgX1 receptor. Q96LB2. MRGX1-HEK293 calcium flux, Fluo-4, BAM8-22 antagonism; hits give low values. B-score at 10 µM. actives 1.3% (n = 310,000);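 active means calcium-response B-score plate-corrected more than 3 library SD below zero, starting fluorescence within 5 deviations, no agonist response on first addition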;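 further: peak minus trough fluorescence over baseline after final BAM8-22 challenge near maximal dose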
MrgX1 ag: activates human MrgX1 receptor signaling; actives 0.44% (n = 310,000); MrgX1-HEK293 cells, Fluo-4 calcium fluorescence, agonist mode; hits give high values; Q96LB2; AID 588627; B-score at 10 µM;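 active means calcium response B-score plate-corrected fluorescence ratio at least 3 library SD, with starting fluorescence B-score inside 5 SD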
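Material: HEK293 cells stably expressing human MrgX1 receptor | Quantity: 15,000 cells per well | Times: Cells plated overnight, dye loaded 0.5 h 37 °C, 0.5 h room temperature | Measured by: Kinetic Fluo-4 NW fluorescence of intracellular calcium | Control set: Positive and negative controls per plate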
RGS4 pot: RGS4 potentiation or activation | HEK293 M3R/inducible RGS4, carbachol calcium flux Fluo4; hits give low values | B-score at 10 µM | actives 0.92% (n = 310,000);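 active means B-score of the integrated calcium signal more than 4 SD below the library mean, with starting fluorescence not abnormally high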;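 further: negative B-score means reduced calcium response which marks RGS4 activation or potentiation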
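Material: M3R-expressing HEK293 line, RGS4 induced by doxycycline | Schedule: Overnight RGS4 induction, 30 min dye load 37 °C, 20 min compound RT | Measured by: Fluo4 fluorescence kinetic imaging of calcium | Read-out: Integrated calcium ratio converted to B score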
Active calls of the source: *; i = inactive; nt = no result given. Hits are enriched below; roughly 3.5% of the tested compounds scored in any of these assays.

SMILES	RGS4 block	MrgX1 allo act	MrgX1 antag	MrgX1 ag	RGS4 pot
COc1ccccc1-n1c(-c2ccc(C)cc2)nc2ccccc2c1=O	i	nt	nt	nt	i
Cc1c(Br)c(=O)oc2cc(OCC(=O)N3C[C@H]4C[C@@H](C3)c3cccc(=O)n3C4)ccc12	i	i	i	i	-7.5*
C/C=C(\C)C(=O)OC1C(C)=C2C(C1OC(=O)CCCCC)C(C)(OC(C)=O)CC(OC(=O)CCC)C1(O)C2OC(=O)C1(C)O (centres undefined)	i	i	i	49*	-8.9*
COC(=O)C1=CCCN(C)C1	i	i	i	57*	i
CCCc1nc2ccccc2c(=O)n1-c1ccc(OC)cc1	i	i	i	i	i
Cc1ccc2c(c1)CC1(CN2C)C(=O)NC(=O)N(c2ccccc2C)C1=O (centres undefined)	i	i	-8.5*	i	i
COC(=O)C1=C(c2cc3ccccc3s2)C[C@@H]2CC[C@H]1N2C(=O)NCc1ccc(C(F)(F)F)cc1	i	i	i	i	i
C/C(=N/OC(=O)N(C)C)c1ncc(C(F)(F)F)cc1N1CCOCC1	i	i	i	i	i
Nc1nnc(P(c2ccccc2)c2ccccc2)s1	i	i	i	i	i
CC(C)(O)[C@H]1O[C@H]2CC[C@@]3(C)[C@@](O)(CC[C@H]4Cc5c([nH]c6ccccc56)[C@@]43C)C2=CC1=O	i	i	-4.6*	i	i
C=CCN1C(=O)/C(=C/c2cc(C)n(-c3ccccn3)c2C)C(=O)NC1=S	i	i	-5.2*	i	i
Cc1ccc(-c2cc(-c3ccccc3)cc(-c3ccccc3)[n+]2-c2ccccc2)cc1	i	i	i	31*	-7.6*
Nc1ccc(CCN2CCN(c3cccc(C(F)(F)F)c3)CC2)cc1	i	i	i	i	i
C[C@H]1[C@@H](c2ccccc2)O[C@@H](c2ccccc2Br)N1C	i	i	i	i	i
C[N+]1(C)C2CCC1CC(OC(=O)C(CO)c1ccccc1)C2 (centres undefined)	i	i	i	i	-8.6*
Cc1ccc(NP(=O)(Oc2ccccc2F)Oc2ccccc2F)cc1	i	i	-6.7*	i	i
CC(C)(C)c1cc([N+](=O)[O-])cc(C(C)(C)C)c1O	i	i	i	i	i
Fc1ccc(C(OCCN2CCCC2)c2ccc(Br)cc2)cc1 (centres undefined)	i	i	i	i	-9.8*
O=C(Nc1ccc(Cl)cc1)OC1CN2CCC1CC2 (centres undefined)	i	i	i	i	i
O=c1[nH]c(=O)n(CC2CCCO2)c(O)c1/C=C1\C=Nc2ccccc21 (centres undefined)	i	i	i	34*	i
CN1CC(C(=O)c2ccc(Cl)cc2)C(c2ccc(Cl)cc2Cl)C1 (centres undefined)	i	i	i	i	i
CCOP(=O)(OCC)C1(C(=O)O)CCCC1	i	i	i	i	i
O=c1[nH]c(=O)n(-c2ccccc2F)c(O)c1/C=C1\C=Nc2ccccc21	11*	i	i	47*	i
CCOP(=O)(OCC)c1cccc(O)c1	i	i	-4.6*	i	i
OCC[n+]1c2ccccc2nc2ccc(N3CCOCC3)cc21	i	i	i	i	i
SMILES	RGS4 block	MrgX1 allo act	MrgX1 antag	MrgX1 ag	RGS4 pot
C[N+]1(CCC(C(N)=O)(c2ccccc2)c2ccccc2)CCCCC1	i	i	i	i	-7*
C=C(C)[C@@]12OC3(c4ccccc4)O[C@@H]1C1[C@@H]4O[C@]4(CO)[C@@H](O)[C@]4(O)C(=O)C(C)=C[C@H]4[C@@]1(O3)[C@H](C)[C@H]2OC(=O)/C=C/C=C/c1ccccc1 (some centres undefined)	i	i	i	i	-8.6*
COc1ccc2c(c1)/C(=C/c1cnc[nH]1)C(=O)N2	i	i	i	i	i
Cc1ccc2c(c1)CC1(CN2C)C(=O)NC(=O)N(c2cccc(C)c2C)C1=O (centres undefined)	i	i	i	i	i
Cc1ccc(Cn2cc(C=O)c(-c3ccc(F)cc3)n2)cc1	i	7.6*	i	i	i
CC(C)(C)C(=O)OC[N+](C)(C)CCOC(=O)C(O)(c1ccccc1)C1CCCC1 (centres undefined)	i	i	i	i	-7.5*
O=C(c1ccc(Cl)cc1)C1CCCN(Cc2ccc3ncccc3c2)C1 (centres undefined)	i	i	i	i	-7.3*
Cn1nnc(CC[N+](C)(C)C)n1	i	i	i	i	i
Cn1cnnc1Sc1cc(N2CCNCC2)ccc1[N+](=O)[O-]	i	i	i	i	i
O=C(Nc1cccc(Cl)c1)OC1CN2CCC1CC2 (centres undefined)	i	i	i	i	i
CC(C)COC(=O)c1ccccc1C(=O)OCC(C)C	i	i	i	i	i
NC(Cc1ccccc1)Cc1ccccc1	i	i	i	i	i
O=C1CCN(C(=O)Cc2ccccc2[N+](=O)[O-])CC1	i	i	i	i	i
c1ccc(-c2cc(-c3ccccc3)[n+](-c3ccccc3)c(-c3ccccc3)c2)cc1	i	15*	i	i	-7.8*
FC(F)(F)c1ccc2c(c1)N(CCCN1CCN(CCCl)CC1)c1ccccc1S2	i	i	i	i	-8.9*
O=C(c1ccc(Cl)cc1)C1CCCN(Cc2cccc3cnccc23)C1 (centres undefined)	i	i	i	i	-7.3*
CCCCCSc1cc(OC)c(CCN(C)C)cc1OC	i	i	i	i	-7.7*
CCOP(=S)(OCC)c1ccc(N(C)C)cc1	i	10*	i	i	i
CCOC(=O)C1(CCc2ccccc2)CCN(C2CCSCC2)CC1	i	i	i	i	i
CC/C(=C\C=C\[C@@H]1C=C[C@@H]2CCC[C@H]2[C@@H]1C(=O)c1ccc[nH]1)[C@@H]1O[C@@H]([C@@H](C)C(=O)O)CC[C@@H]1C	i	i	i	35*	-8.2*
